# Results gathered from unrelated publications.
# Compare with care: the assays were run in different laboratories.
# gag-pol reverse transcriptase: Gag-Pol polyprotein, reverse transcriptase (gag-pol, Human immunodeficiency virus 1, UniProt P03366)
# ADRA2A: Alpha-2A adrenergic receptor (ADRA2A, Homo sapiens, UniProt P08913)
# OPRD1: Delta-type opioid receptor (OPRD1, Homo sapiens, UniProt P41143)
# OGT: UDP-N-acetylglucosamine--peptide N-acetylglucosaminyltransferase 110 kDa subunit (OGT, Homo sapiens, UniProt O15294)
# HTR3A: 5-hydroxytryptamine receptor 3A (HTR3A, Homo sapiens, UniProt P46098)
Compound,target,assay,test system,conditions,IC50 [µM]
Cc1cn([C@@H]2CC[C@H](OC(C(=O)O)C(=O)O)C2)c(=O)[nH]c1=O (relative stereo),gag-pol reverse transcriptase,"enzyme activity, inhibitor, radiometric",,,42
CC(CCc1ccccc1)NC(C)C(O)c1ccc(O)cc1 (centres unmarked),ADRA2A,"ligand displacement, radioligand",,,9.39
CC(C)Cc1ccc([C@@H](C)C(=O)O)cc1,"Histone acetyltransferase p300 (EP300, Homo sapiens, UniProt Q09472)","enzyme activity, inhibitor, mobility shift",,,~6000
CN1CCC(=C2c3ccccc3CCc3sccc32)CC1,ADRA2A,"ligand displacement, radioligand",,,0.577
CNC[C@H](Cc1ccc(O)cc1)NC[C@H](Cc1ccc(O)cc1)NCC1CCCCCC1,OPRD1,cell-free assay,,,> 10
Cc1cn([C@@H]2C=C[C@H](OC(P(=O)(O)O)P(=O)(O)O)C2)c(=O)[nH]c1=O (relative stereo),gag-pol reverse transcriptase,"enzyme activity, inhibitor, radiometric",,,204
CCN(CC)C(=O)C1CN2CCc3cc(OC)c(OC)cc3C2CC1OC(C)=O (centres unmarked),ADRA2A,"ligand displacement, radioligand",,,0.825
CC[C@H](C)[C@H](NC(=O)[C@H](CO)NC(=O)[C@H](Cc1ccc(O)cc1)NC(=O)[C@H](CCCCN)NC(=O)[C@@H]1CCCN1C(=O)[C@H](CCSC)NC(=O)[C@H](Cc1ccccc1)NC(=O)[C@H](CCSC)NC(=O)[C@@H](NC(=O)[C@@H]1CCCN1)C(C)C)C(=O)N[C@H](C(=O)N[C@@H](Cc1ccccc1)C(=O)O)[C@@H](C)CC,OGT,"enzyme activity, inhibitor, fluorescence",,,20
CC(C)CCN1CCN([C@@H](CNCc2ccccc2)C(C)C)C[C@H]1C(C)C,OPRD1,cell-free assay,,,> 10
CCOC(=O)c1cncn1[C@H](C)c1ccc(C2(C(F)(F)F)N=N2)cc1,HTR3A,"ion current, two-electrode voltage clamp",,oocytes,9
CC[C@H](C)[C@H](NC(=O)[C@H](CO)NC(=O)[C@H](Cc1ccc(O)cc1)NC(=O)[C@H](CCCCN)NC(=O)[C@@H]1CCCN1C(=O)[C@H](CCSC)NC(=O)[C@@H](N)Cc1ccccc1)C(=O)N[C@H](C(=O)N[C@@H](Cc1ccccc1)C(=O)O)[C@@H](C)CC,OGT,"enzyme activity, inhibitor, fluorescence",,,120
C[C@H](N)Cn1ncc2ccc3c(c21)CCCO3,HTR3A,"ligand displacement, radioligand",,,31.7
CCC[C@H](CN[C@H](CNC)Cc1ccc(O)cc1)NCCC1CCCC1,OPRD1,cell-free assay,,,> 10
O=c1c(O)c(-c2ccc(O[C@@H]3O[C@H](CO)[C@@H](O)[C@H](O)[C@H]3O)c(O)c2)oc2cc(O)cc(O)c12,"Carbonic anhydrase 2 (CA2, Homo sapiens, UniProt P00918)","enzyme activity, inhibitor, absorbance",,,0.0194
CCC[C@H](CNC)NC[C@@H](CCC)NCC1CCC(C)CC1 (some centres unmarked),OPRD1,cell-free assay,,,> 10
Cc1cc(C)nc(Nc2ncc(C(=O)NCCc3c(C)[nH]c4ccccc34)cn2)c1,"Cytochrome P450 2C19 (CYP2C19, Homo sapiens, UniProt P33261)","enzyme activity, inhibitor","human, liver microsomes",,11
CCC[C@H](CNC)NC[C@H](Cc1ccc(O)cc1)NCCC1CCCC1,OPRD1,cell-free assay,,,> 10
Nc1c(S(=O)(=O)O)cc(Nc2ccc(Nc3nc(Cl)nc(Nc4cccc(S(=O)(=O)O)c4)n3)c(S(=O)(=O)O)c2)c2c1C(=O)c1ccccc1C2=O,"P2X purinoceptor 2 (P2RX2, Homo sapiens, UniProt Q9UBL9)","calcium signal, antagonist",,,1.89
CNC[C@@H](Cc1ccc(O)cc1)N1CCN(CCc2cccc(C)c2)[C@@H](C(C)C)C1,OPRD1,cell-free assay,,,> 10
CN1CCN(C2=Nc3ccccc3Oc3ccc(Cl)cc32)CC1,HTR3A,"ligand displacement, radioligand",,,0.377
